Numbered stars: 1 amine (or outer) side, 2 acyl side, 3 side chain; on linkers, the order of the positions; unused ones are H or OH. Bridge positions count the residues as written; N and C are the ends. Square brackets hold non-standard residues; d marks the D form. Peptide text beside a SMILES is read from it. Bip(4'-CONH2) = NC(=O)c1ccc(-c2ccc(C[C@H](N)C(=O)O)cc2)cc1; Pro(trans-4-Ph) = O=C(O)[C@@H]1C[C@@H](c2ccccc2)CN1; Pro(cis-4-CF3) = O=C(O)[C@@H]1C[C@H](C(F)(F)F)CN1; X1 = O=C([C@@H]1C[C@@H](C(F)(F)F)CN1[*:1])[*:2]; Phe(4-CONH2) = NC(=O)c1ccc(C[C@H](N)C(=O)O)cc1; Bip = N[C@@H](Cc1ccc(-c2ccccc2)cc1)C(=O)O; Pro(4,4-F2) = O=C(O)[C@@H]1CC(F)(F)CN1; NHCH2CH2SCH2CO = O=C(CSCCN[*:1])[*:2]; Lys(Me2) = CN(C)CCCC[C@H](N)C(=O)O; NMeR = CN[C@@H](CCCNC(=N)N)C(=O)O; NMeF = CN[C@@H](Cc1ccccc1)C(=O)O; tBuAla = CC(C)(C)C[C@H](N)C(=O)O; Tic = O=C(O)[C@@H]1Cc2ccccc2CN1; hLys = NCCCCC[C@H](N)C(=O)O; NMeC = CN[C@@H](CS)C(=O)O; Pip = O=C(O)[C@@H]1CCCCN1
Columns and labels:
HEK293 = test: Cytotoxicity against human HEK293 cells overexpressing human NNMT assessed as reduction in ATP level measured after 24 hrs by CellTiter-glo luminescence assay; type: cell-based; conditions: hek293, 24 h
Outline: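 Reported value is the peptide concentration giving a 20% decline in cellular ATP in NNMT-overexpressing HEK293 cells, with peptides tested up to 100 μM.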

[1] = target: T1, Nicotinamide N-methyltransferase (Mus musculus, UniProt O55239); test: Inhibition of mouse recombinant NNMT using nicotinamide and SAM as substrate assessed as reduction in 1-methyl-nicotinamide formation incubated for 22 to 24 hrs by RapidFire Mass spectroscopy
T1 sequence (O55239 whole entry): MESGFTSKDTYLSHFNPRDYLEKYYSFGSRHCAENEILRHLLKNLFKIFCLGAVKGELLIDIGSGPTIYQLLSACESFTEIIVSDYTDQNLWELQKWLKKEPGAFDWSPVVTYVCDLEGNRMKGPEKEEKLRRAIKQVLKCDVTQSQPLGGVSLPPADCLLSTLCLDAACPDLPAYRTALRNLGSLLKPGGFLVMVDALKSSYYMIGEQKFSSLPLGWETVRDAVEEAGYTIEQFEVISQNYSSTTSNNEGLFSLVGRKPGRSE

Compound	IC50 [1]	CC20 (HEK293)
CN(C)CCCC[C@@H]1NC(=O)[C@H](CC(C)(C)C)NC(=O)[C@@H]2C[C@@H](c3ccccc3)CN2C(=O)[C@H](Cc2ccccc2)N(C)C(=O)CSCCNC(=O)[C@H](Cc2ccc(-c3ccc(C(N)=O)cc3)cc2)NC(=O)[C@@H]2Cc3ccccc3CN2C(=O)[C@@H]2CC(F)(F)CN2C1=O (cyclo([Lys(Me2)][Pro(4,4-F2)][Tic][Bip(4'-CONH2)][NHCH2CH2SCH2CO][NMeF][Pro(trans-4-Ph)][tBuAla]))	0.62 nM	> 100 µM
CN1C(=O)[C@H](Cc2ccc(O)cc2)NC(=O)[C@@H]2CCCN2C(=O)[C@H](Cc2ccccc2)NC(=O)CSC[C@@H](C(N)=O)NC(=O)[C@H](Cc2ccc(C(N)=O)cc2)NC(=O)[C@@H]2Cc3ccccc3CN2C(=O)[C@@H]2CCCN2C(=O)[C@@H]1CCCNC(=N)N ({CH2CO}-FPY[NMeR]P[Tic][Phe(4-CONH2)]C-NH2; thioether N-8)	277 nM	–
CC(C)C[C@@H]1NC(=O)[C@@H]2CCCN2C(=O)[C@H](Cc2ccccc2)N(C)C(=O)CSC[C@@H](C(N)=O)NC(=O)[C@H](Cc2ccc(C(N)=O)cc2)NC(=O)[C@@H]2Cc3ccccc3CN2C(=O)[C@@H]2CCCN2C(=O)[C@H](CCCNC(=N)N)NC1=O ({CH2CO}-[NMeF]PLRP[Tic][Phe(4-CONH2)]C-NH2; thioether N-8)	96 nM	–
CN1C(=O)CSC[C@@H](C(N)=O)NC(=O)[C@H](Cc2ccc(C(N)=O)cc2)NC(=O)[C@@H]2Cc3ccccc3CN2C(=O)[C@@H]2CCCN2C(=O)[C@H](CCCCN)NC(=O)[C@H](Cc2ccc(O)cc2)NC(=O)[C@@H]2CCCN2C(=O)[C@@H]1Cc1ccccc1 ({CH2CO}-[NMeF]PYKP[Tic][Phe(4-CONH2)]C-NH2; thioether N-8)	188 nM	–
CN1C(=O)CSC[C@@H](C(N)=O)NC(=O)[C@H](Cc2ccc(C(N)=O)cc2)NC(=O)[C@@H]2Cc3ccccc3CN2C(=O)[C@@H]2CCCN2C(=O)[C@H](CCCCN)NC(=O)[C@H](CC(C)(C)C)NC(=O)[C@@H]2CCCN2C(=O)[C@@H]1Cc1ccccc1 ({CH2CO}-[NMeF]P[tBuAla]KP[Tic][Phe(4-CONH2)]C-NH2; thioether N-8)	23 nM	–
CN1C(=O)[C@H](Cc2ccc(C(N)=O)cc2)NC(=O)[C@@H]2Cc3ccccc3CN2C(=O)[C@@H]2CCCN2C(=O)[C@H](CCCNC(=N)N)NC(=O)[C@H](Cc2ccc(O)cc2)NC(=O)[C@@H]2CCCN2C(=O)[C@H](Cc2ccccc2)NC(=O)CSC[C@H]1C(N)=O ({CH2CO}-FPYRP[Tic][Phe(4-CONH2)][NMeC]-NH2; thioether N-8)	8030 nM	–
CN1C(=O)CSCCNC(=O)[C@H](Cc2ccc(-c3ccc(C(N)=O)cc3)cc2)NC(=O)[C@@H]2Cc3ccccc3CN2C(=O)[C@@H]2CC(F)(F)CN2C(=O)[C@@H]2CCCCN2C(=O)[C@H](CC(C)(C)C)NC(=O)[C@@H]2C[C@@H](c3ccccc3)CN2C(=O)[C@@H]1Cc1ccccc1 (cyclo([NMeF][Pro(trans-4-Ph)][tBuAla][Pip][Pro(4,4-F2)][Tic][Bip(4'-CONH2)][NHCH2CH2SCH2CO]))	–	> 100 µM
CC(C)C[C@@H]1NC(=O)[C@@H]2CCCN2C(=O)[C@H](Cc2ccccc2)NC(=O)CSC[C@@H](C(N)=O)NC(=O)[C@H](Cc2ccc(-c3ccc(C(N)=O)cc3)cc2)NC(=O)[C@@H]2Cc3ccccc3CN2C(=O)[C@@H]2CCCN2C(=O)[C@H](CCCCN)NC1=O ({CH2CO}-FPLKP[Tic][Bip(4'-CONH2)]C-NH2; thioether N-8)	–	> 100 µM
CN(C)CCCC[C@@H]1NC(=O)[C@H](Cc2ccc(O)cc2)NC(=O)[C@@H]2CCCN2C(=O)[C@H](Cc2ccccc2)N(C)C(=O)CSC[C@@H](C(N)=O)NC(=O)[C@H](Cc2ccc(C(N)=O)cc2)NC(=O)[C@@H]2Cc3ccccc3CN2C(=O)[C@@H]2CCCN2C1=O ({CH2CO}-[NMeF]PY[Lys(Me2)]P[Tic][Phe(4-CONH2)]C-NH2; thioether N-8)	1350 nM	–
CN1C(=O)CSC[C@@H](C(N)=O)NC(=O)[C@H](Cc2ccc(C(N)=O)cc2)NC(=O)[C@@H]2Cc3ccccc3CN2C(=O)[C@@H]2CCCN2C(=O)[C@H](CCCNC(=N)N)NC(=O)[C@H](Cc2ccccc2)NC(=O)[C@@H]2CCCN2C(=O)[C@@H]1Cc1ccccc1 ({CH2CO}-[NMeF]PFRP[Tic][Phe(4-CONH2)]C-NH2; thioether N-8)	253 nM	–
CC(C)C[C@@H]1NC(=O)[C@@H]2CCCN2C(=O)[C@H](Cc2ccccc2)NC(=O)CSC[C@@H](C(N)=O)NC(=O)[C@H](Cc2ccc(-c3ccccc3)cc2)NC(=O)[C@@H]2Cc3ccccc3CN2C(=O)[C@@H]2CCCN2C(=O)[C@H](CCCCN)NC1=O ({CH2CO}-FPLKP[Tic][Bip]C-NH2; thioether N-8)	73 nM	–
CN1C(=O)CSC[C@@H](C(N)=O)NC(=O)[C@H](Cc2ccc(C(N)=O)cc2)NC(=O)[C@@H]2Cc3ccccc3CN2C(=O)[C@@H]2CCCN2C(=O)[C@H](CCCNC(=N)N)NC(=O)[C@H](Cc2ccc(O)cc2)NC(=O)[C@@H]2CCCN2C(=O)[C@@H]1Cc1ccccc1 ({CH2CO}-[NMeF]PYRP[Tic][Phe(4-CONH2)]C-NH2; thioether N-8)	217 nM	–
N=C(N)NCCC[C@@H]1NC(=O)[C@H](Cc2ccc(O)cc2)NC(=O)[C@@H]2CCCN2C(=O)[C@H](Cc2ccccc2)NC(=O)CSC[C@@H](C(N)=O)NC(=O)[C@H](Cc2ccc(C(N)=O)cc2)NC(=O)[C@@H]2Cc3ccccc3CN2C(=O)[C@@H]2CCCN2C1=O ({CH2CO}-FPYRP[Tic][Phe(4-CONH2)]C-NH2; thioether N-8)	25 nM	> 100 µM

Further lines, with some results ahead:

IC50 [1]	Compound	CC20 (HEK293)
40 nM	CC(C)C[C@@H]1NC(=O)[C@@H]2CCCN2C(=O)[C@H](Cc2ccccc2)NC(=O)CSC[C@@H](C(N)=O)NC(=O)[C@H](Cc2ccc(C(N)=O)cc2)NC(=O)[C@@H]2Cc3ccccc3CN2C(=O)[C@@H]2CCCN2C(=O)[C@H](CCCCN)NC1=O ({CH2CO}-FPLKP[Tic][Phe(4-CONH2)]C-NH2; thioether N-8)	–
214 nM	CC(C)C[C@@H]1NC(=O)[C@@H]2C[C@H](C(F)(F)F)CN2C(=O)[C@H](Cc2ccccc2)NC(=O)CSC[C@@H](C(N)=O)NC(=O)[C@H](Cc2ccc(C(N)=O)cc2)NC(=O)[C@@H]2Cc3ccccc3CN2C(=O)[C@@H]2CCCN2C(=O)[C@H](CCCCN)NC1=O ({CH2CO}-F[Pro(cis-4-CF3)]LKP[Tic][Phe(4-CONH2)]C-NH2; thioether N-8)	–
1.3 nM	CC(C)C[C@@H]1NC(=O)[C@@H]2CCCN2C(=O)[C@H](Cc2ccccc2)N(C)C(=O)CSC[C@@H](C(N)=O)NC(=O)[C@H](Cc2ccc(C(N)=O)cc2)NC(=O)[C@@H]2Cc3ccccc3CN2C(=O)[C@@H]2CCCN2C(=O)[C@H](CCCCCN)NC1=O ({CH2CO}-[NMeF]PL[hLys]P[Tic][Phe(4-CONH2)]C-NH2; thioether N-8)	–
1340 nM	CC(C)C[C@@H]1NC(=O)[C@@H]2CCCN2C(=O)[C@H](Cc2ccccc2)NC(=O)CSC[C@@H](C(N)=O)NC(=O)[C@H](Cc2ccc(C(N)=O)cc2)NC(=O)[C@@H]2Cc3ccccc3CN2C(=O)[C@@H]2C[C@H](C(F)(F)F)CN2C(=O)[C@H](CCCCN)NC1=O ({CH2CO}-FPLK[Pro(cis-4-CF3)][Tic][Phe(4-CONH2)]C-NH2; thioether N-8)	–
1.2 nM	CC(C)C[C@@H]1NC(=O)[C@@H]2C[C@@H](c3ccccc3)CN2C(=O)[C@H](Cc2ccccc2)NC(=O)CSC[C@@H](C(N)=O)NC(=O)[C@H](Cc2ccc(C(N)=O)cc2)NC(=O)[C@@H]2Cc3ccccc3CN2C(=O)[C@@H]2CCCN2C(=O)[C@H](CCCCN)NC1=O ({CH2CO}-F[Pro(trans-4-Ph)]LKP[Tic][Phe(4-CONH2)]C-NH2; thioether N-8)	–
18 nM	CC(C)C[C@@H]1NC(=O)[C@@H]2C[C@@H](C(F)(F)F)CN2C(=O)[C@H](Cc2ccccc2)NC(=O)CSC[C@@H](C(N)=O)NC(=O)[C@H](Cc2ccc(C(N)=O)cc2)NC(=O)[C@@H]2Cc3ccccc3CN2C(=O)[C@@H]2CCCN2C(=O)[C@H](CCCCN)NC1=O ({CH2CO}-F[X1]LKP[Tic][Phe(4-CONH2)]C-NH2; thioether N-8)	–
13 nM	CC(C)C[C@@H]1NC(=O)[C@@H]2CCCN2C(=O)[C@H](Cc2ccccc2)NC(=O)CSC[C@@H](C(N)=O)NC(=O)[C@H](Cc2ccc(C(N)=O)cc2)NC(=O)[C@@H]2Cc3ccccc3CN2C(=O)[C@@H]2CC(F)(F)CN2C(=O)[C@H](CCCCN)NC1=O ({CH2CO}-FPLK[Pro(4,4-F2)][Tic][Phe(4-CONH2)]C-NH2; thioether N-8)	–
18 nM	CC(C)C[C@@H]1NC(=O)[C@@H]2CC(F)(F)CN2C(=O)[C@H](Cc2ccccc2)NC(=O)CSC[C@@H](C(N)=O)NC(=O)[C@H](Cc2ccc(C(N)=O)cc2)NC(=O)[C@@H]2Cc3ccccc3CN2C(=O)[C@@H]2CCCN2C(=O)[C@H](CCCCN)NC1=O ({CH2CO}-F[Pro(4,4-F2)]LKP[Tic][Phe(4-CONH2)]C-NH2; thioether N-8)	–
263 nM	CC(C)C[C@@H]1NC(=O)[C@@H]2CCCN2C(=O)[C@H](Cc2ccccc2)NC(=O)CSC[C@@H](C(N)=O)NC(=O)[C@H](Cc2ccc(C(N)=O)cc2)NC(=O)[C@@H]2Cc3ccccc3CN2C(=O)[C@@H]2C[C@@H](C(F)(F)F)CN2C(=O)[C@H](CCCCN)NC1=O ({CH2CO}-FPLK[X1][Tic][Phe(4-CONH2)]C-NH2; thioether N-8)	–
